Data on 24 compounds can be found in ChEMBL document CHEMBL3046618, “Syntheses and biological activities of pyranyl-substituted cinnamates” (Biosci Biotechnol Biochem, 2001).

In one data set the test system is Brassica rapa. As to the kind of experiment: Toxicity against Brassica rapa assessed as plant growth inhibition at 100 ppm relative to untreated control. Type of data set: organism-based. Particulars: in vivo. In short, it runs like this: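 Seedlings held three days at 27°C in darkness, then radicle and hypocotyl lengths measured. Growth inhibition (%) calculated for each organ against control. Each experiment run three times.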

The subject of the next data set is Rhizoctonia solani. As to the kind of experiment: Antifungal activity against Rhizoctonia solani assessed as fungal growth inhibition at 100 ppm relative to untreated control. The data set is classed as functional. Particulars: read-out: GI. An outline of the steps: (§1)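 Fungus precultured on potato dextrose agar (1.5% agar) for four days at 27°C before testing. Compounds tested at 100 ppm in triplicate. Growth inhibition (%) relative to untreated control.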

A further data set has as its system [Sclerotium] delphinii. The experiment in a line: Antifungal activity against Sclerotium delphinii assessed as fungal growth inhibition at 100 ppm relative to untreated control. Particulars: Agroathelia delphinii; read-out: GI. Type of data set: functional. In short, it runs like this: as §1

As to `Cc1cc(OC(=O)/C=C/c2ccc(F)cc2)cc(=O)o1`, the “growth inhibition (GI)” value with Brassica rapa is more than 50%. Besides, the inhibition of growth at 100 ppm is 70% in the data set on Rhizoctonia solani and 30% in data set [Sclerotium] delphinii.

`Cc1cc(OC(=O)/C=C/c2ccc(Cl)cc2)cc(=O)o1`: the “growth inhibition (GI)” value with Brassica rapa was more than 60%. Moreover, the inhibition of growth at 100 ppm in the data set on Rhizoctonia solani was more than 60%; in data set [Sclerotium] delphinii, 30%.

For `Cc1cc(OC(=O)/C=C/c2ccccc2F)cc(=O)o1`, the “growth inhibition (GI)” value in the data set on Brassica rapa stood at 30%. For the same compound, the inhibition of growth at 100 ppm in the data set with Rhizoctonia solani was 60%; in data set [Sclerotium] delphinii, more than 40%.

Take `Cc1cc(OC(=O)/C=C/c2cccc(F)c2)cc(=O)o1`: the “growth inhibition (GI)” value in the data set on Brassica rapa was more than 50%. The figures for the inhibition of growth at 100 ppm (with Rhizoctonia solani; in data set [Sclerotium] delphinii) were more than 60% and 30%, respectively.

For `Cc1cc(OC(=O)/C=C/c2ccc(C(C)C)cc2)cc(=O)o1`, the “growth inhibition (GI)” value in the data set on Brassica rapa amounted to 20%. Besides, the inhibition of growth at 100 ppm in the data set with Rhizoctonia solani was 80%; in data set [Sclerotium] delphinii, not above 50%.

As to `Cc1cc(OC(=O)/C=C/c2ccccc2Cl)cc(=O)o1`, the “growth inhibition (GI)” value in the data set on Brassica rapa was determined as 20%. For the same compound, the inhibition of growth at 100 ppm in the data set on Rhizoctonia solani was 60%; in data set [Sclerotium] delphinii, 20%.

`Cc1cc(OC(=O)/C=C/c2cccc(Cl)c2)cc(=O)o1`: in the data set on Brassica rapa, the “growth inhibition (GI)” value is “<= 70%”. Also, the inhibition of growth at 100 ppm worked out at 60% with Rhizoctonia solani and 40% in data set [Sclerotium] delphinii.

Regarding `Cc1cccc(/C=C/C(=O)Oc2cc(C)oc(=O)c2)c1`, the “growth inhibition (GI)” value in the data set with Brassica rapa worked out at 40%. Also, the inhibition of growth at 100 ppm is 70% in the data set with Rhizoctonia solani and 40% in data set [Sclerotium] delphinii.

In the case of `Cc1ccc(/C=C/C(=O)Oc2cc(C)oc(=O)c2)cc1`, the “growth inhibition (GI)” value in the data set with Brassica rapa came out at 30%. The inhibition of growth at 100 ppm was 70% in the data set with Rhizoctonia solani and 10% in data set [Sclerotium] delphinii.

As for `Cc1cc(OC(=O)/C=C/c2ccccc2)cc(=O)o1`, the “growth inhibition (GI)” value with Brassica rapa is listed as 30%. Further, the inhibition of growth at 100 ppm with Rhizoctonia solani was more than 60%; in data set [Sclerotium] delphinii it was 20%.

Regarding `Cc1cc(OC(=O)/C=C/c2ccccc2C)cc(=O)o1`, in the data set with Brassica rapa, the “growth inhibition (GI)” value was found to be 80%. Also, the inhibition of growth at 100 ppm in the data set with Rhizoctonia solani amounted to 70%; in data set [Sclerotium] delphinii it was 20%.

As for `O=C(/C=C/c1ccccc1F)Oc1cc(CCc2ccccc2)oc(=O)c1`, the “growth inhibition (GI)” value in the data set with Brassica rapa was 40%. Further, the inhibition of growth at 100 ppm (with Rhizoctonia solani; in data set [Sclerotium] delphinii) was 10% each time.

For the compound `O=C(/C=C/c1cccc(F)c1)Oc1cc(CCc2ccccc2)oc(=O)c1`, the “growth inhibition (GI)” value in the data set on Brassica rapa turned out to be 30%. The inhibition of growth at 100 ppm in the data set on Rhizoctonia solani was 40%; in data set [Sclerotium] delphinii, more than 30%.

As to `O=C(/C=C/c1ccc(F)cc1)Oc1cc(CCc2ccccc2)oc(=O)c1`, the “growth inhibition (GI)” value in the data set on Brassica rapa was 40%. Moreover, the inhibition of growth at 100 ppm (in the data set on Rhizoctonia solani; in data set [Sclerotium] delphinii) was 10% throughout.

Regarding `O=C(/C=C/c1ccc(Cl)cc1)Oc1cc(CCc2ccccc2)oc(=O)c1`, the “growth inhibition (GI)” value with Brassica rapa is 20%. Also, the inhibition of growth at 100 ppm was 10% in the data set with Rhizoctonia solani and more than 30% in data set [Sclerotium] delphinii.

For the compound `O=C(/C=C/c1cccc(Cl)c1)Oc1cc(CCc2ccccc2)oc(=O)c1`, the “growth inhibition (GI)” value in the data set on Brassica rapa was found to be 50%. In addition, the inhibition of growth at 100 ppm was 40% in the data set on Rhizoctonia solani and 10% in data set [Sclerotium] delphinii.

Consider `O=C(/C=C/c1ccccc1Cl)Oc1cc(CCc2ccccc2)oc(=O)c1`, for which the “growth inhibition (GI)” value in the data set on Brassica rapa came out at 30%. For the same compound, the inhibition of growth at 100 ppm in the data set on Rhizoctonia solani was 40%; in data set [Sclerotium] delphinii, more than 30%.

For the compound `Cc1cccc(/C=C/C(=O)Oc2cc(CCc3ccccc3)oc(=O)c2)c1`, the “growth inhibition (GI)” value with Brassica rapa is listed as 40%. Further, the inhibition of growth at 100 ppm was 50% in the data set on Rhizoctonia solani and 30% in data set [Sclerotium] delphinii.

With `Cc1ccc(/C=C/C(=O)Oc2cc(CCc3ccccc3)oc(=O)c2)cc1`, the “growth inhibition (GI)” value in the data set with Brassica rapa was determined as 30%. Moreover, the inhibition of growth at 100 ppm is 50% in the data set on Rhizoctonia solani and not above 10% in data set [Sclerotium] delphinii.

Regarding `CC(C)c1ccc(/C=C/C(=O)Oc2cc(CCc3ccccc3)oc(=O)c2)cc1`, the “growth inhibition (GI)” value in the data set on Brassica rapa was found to be 10%. Besides, the inhibition of growth at 100 ppm was 40% in the data set with Rhizoctonia solani and more than 30% in data set [Sclerotium] delphinii.

For the compound `O=C(/C=C/c1ccccc1)Oc1cc(CCc2ccccc2)oc(=O)c1`, the “growth inhibition (GI)” value in the data set with Brassica rapa was 30%. Besides, the inhibition of growth at 100 ppm with Rhizoctonia solani was found to be 20%; in data set [Sclerotium] delphinii it was 30%.

Consider `Cc1ccccc1/C=C/C(=O)Oc1cc(CCc2ccccc2)oc(=O)c1`, for which, in the data set with Brassica rapa, the “growth inhibition (GI)” value is listed as more than 60%. In addition, the figures for the inhibition of growth at 100 ppm (in the data set with Rhizoctonia solani; in data set [Sclerotium] delphinii) were 50% and 40%, respectively.

`Cc1cc(O)cc(=O)o1` [4-HYDROXY-6-METHYLPYRAN-2-ONE]: the inhibition of growth at 100 ppm with Rhizoctonia solani was not above 10%; in data set [Sclerotium] delphinii, 20%.

In the case of `COc1cc(CCc2ccccc2)oc(=O)c1` [DIHYDRO-5,6-DEHYDROKAWAIN], the “growth inhibition (GI)” value in the data set with Brassica rapa was 0%. The inhibition of growth at 100 ppm (in the data set on Rhizoctonia solani; in data set [Sclerotium] delphinii) was 50% in each case.
